In ChEMBL document CHEMBL3244034, “Semisynthetic cephalosporins. Synthesis and structure-activity relationships of 7-(1-pyrryl)- and 7-(1-indolyl)acetamidocephalosporin derivatives” (1978):
In brackets after ≈: the same amount, converted by molar mass. Activity calls are given as the source filed them. The rule behind the calls is not given here.

test system: Staphylococcus aureus; assay: Antibacterial activity against benzylpenicillin-resistant Staphylococcus aureus after 17 hrs by serial two fold dilution method; format: functional
In short: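 Agar dilution MIC. Compound was serially diluted twofold in Mueller-Hinton agar. The surface was inoculated with a diluted 18-24-h broth culture […]. Plates were incubated 17 h at 37 °C. MIC was taken as the lowest concentration giving complete or virtually complete inhibition of visible growth.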

SMILES	MIC [µg/mL]
CC(=O)OCC1=C(C(=O)O)N2C(=O)[C@@H](NC(=O)Cn3cccc3C=O)[C@H]2SC1	1.6 (≈ 3.93 µM)
CC1=C(C(=O)O)N2C(=O)[C@@H](NC(=O)Cn3ccc4ccccc43)[C@H]2SC1	3.1 (≈ 8.35 µM)
Cn1nnnc1SCC1=C(C(=O)O)N2C(=O)[C@@H](NC(=O)Cn3cccc3)[C@H]2SC1	0.8 (≈ 1.84 µM)

test system: Staphylococcus aureus; assay: Antibacterial activity against Staphylococcus aureus after 17 hrs by serial two fold dilution method; format: functional
In short: (§1)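 Agar dilution MIC: compound serially diluted twofold in Mueller-Hinton agar. Plate surfaces were inoculated with a suitably diluted 18-24-h broth culture and incubated 17 h at 37 °C. MIC was read as the lowest concentration giving complete or virtually complete inhibition of visible growth.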

SMILES	MIC [µg/mL]
CC(=O)OCC1=C(C(=O)O)N2C(=O)[C@@H](NC(=O)Cn3cccc3C=O)[C@H]2SC1	0.8 (≈ 1.96 µM)
CC1=C(C(=O)O)N2C(=O)[C@@H](NC(=O)Cn3ccc4ccccc43)[C@H]2SC1	1.6 (≈ 4.31 µM)
Cn1nnnc1SCC1=C(C(=O)O)N2C(=O)[C@@H](NC(=O)Cn3cccc3)[C@H]2SC1	0.4 (≈ 0.919 µM)

test system: Staphylococcus epidermidis; assay: Antibacterial activity against Staphylococcus epidermidis after 17 hrs by serial two fold dilution method; format: functional; in short: as §1

SMILES	MIC [µg/mL]
CC(=O)OCC1=C(C(=O)O)N2C(=O)[C@@H](NC(=O)Cn3cccc3C=O)[C@H]2SC1	3.1 (≈ 7.61 µM)
CC1=C(C(=O)O)N2C(=O)[C@@H](NC(=O)Cn3ccc4ccccc43)[C@H]2SC1	6.2 (≈ 16.7 µM)
Cn1nnnc1SCC1=C(C(=O)O)N2C(=O)[C@@H](NC(=O)Cn3cccc3)[C@H]2SC1	1.6 (≈ 3.67 µM)

test system: Enterococcus faecalis; assay: Antibacterial activity against Staphylococcus faecalis after 17 hrs by serial two fold dilution method; format: functional; in short: as §1

SMILES	MIC [µg/mL]
CC(=O)OCC1=C(C(=O)O)N2C(=O)[C@@H](NC(=O)Cn3cccc3C=O)[C@H]2SC1	> 100
CC1=C(C(=O)O)N2C(=O)[C@@H](NC(=O)Cn3ccc4ccccc43)[C@H]2SC1	> 100
Cn1nnnc1SCC1=C(C(=O)O)N2C(=O)[C@@H](NC(=O)Cn3cccc3)[C@H]2SC1	> 100

test system: Streptococcus pneumoniae; assay: Antibacterial activity against Streptococcus pneumoniae after 17 hrs by serial two fold dilution method; format: functional; in short: as §1

SMILES	MIC [µg/mL]
CC1=C(C(=O)O)N2C(=O)[C@@H](NC(=O)Cn3ccc4ccccc43)[C@H]2SC1	1.6 (≈ 4.31 µM)
Cn1nnnc1SCC1=C(C(=O)O)N2C(=O)[C@@H](NC(=O)Cn3cccc3)[C@H]2SC1	0.1 (≈ 0.23 µM)

test system: Streptococcus pyogenes; assay: Antibacterial activity against Streptococcus pyogenes after 17 hrs by serial two fold dilution method; format: functional; in short: as §1

SMILES	MIC [µg/mL]
CC(=O)OCC1=C(C(=O)O)N2C(=O)[C@@H](NC(=O)Cn3cccc3C=O)[C@H]2SC1	0.4 (≈ 0.982 µM)
CC1=C(C(=O)O)N2C(=O)[C@@H](NC(=O)Cn3ccc4ccccc43)[C@H]2SC1	0.8 (≈ 2.15 µM)
Cn1nnnc1SCC1=C(C(=O)O)N2C(=O)[C@@H](NC(=O)Cn3cccc3)[C@H]2SC1	0.1 (≈ 0.23 µM)

test system: Klebsiella aerogenes; assay: Antibacterial activity against Enterobacter aerogenes after 17 hrs by serial two fold dilution method; format: functional

SMILES	MIC [µg/mL]
CC(=O)OCC1=C(C(=O)O)N2C(=O)[C@@H](NC(=O)Cn3cccc3C=O)[C@H]2SC1	> 100
CC1=C(C(=O)O)N2C(=O)[C@@H](NC(=O)Cn3ccc4ccccc43)[C@H]2SC1	> 100
Cn1nnnc1SCC1=C(C(=O)O)N2C(=O)[C@@H](NC(=O)Cn3cccc3)[C@H]2SC1	25 (≈ 57.4 µM)

test system: Enterobacter cloacae; assay: Antibacterial activity against Enterobacter cloacae after 17 hrs by serial two fold dilution method; format: functional

SMILES	MIC [µg/mL]
CC(=O)OCC1=C(C(=O)O)N2C(=O)[C@@H](NC(=O)Cn3cccc3C=O)[C@H]2SC1	> 100
CC1=C(C(=O)O)N2C(=O)[C@@H](NC(=O)Cn3ccc4ccccc43)[C@H]2SC1	> 100
Cn1nnnc1SCC1=C(C(=O)O)N2C(=O)[C@@H](NC(=O)Cn3cccc3)[C@H]2SC1	6.2 (≈ 14.2 µM)

test system: Escherichia coli; assay: Antibacterial activity against Escherichia coli after 17 hrs by serial two fold dilution method; format: functional; in short: as §1

SMILES	MIC [µg/mL]
CC(=O)OCC1=C(C(=O)O)N2C(=O)[C@@H](NC(=O)Cn3cccc3C=O)[C@H]2SC1	100 (≈ 245 µM)
CC1=C(C(=O)O)N2C(=O)[C@@H](NC(=O)Cn3ccc4ccccc43)[C@H]2SC1	> 100
Cn1nnnc1SCC1=C(C(=O)O)N2C(=O)[C@@H](NC(=O)Cn3cccc3)[C@H]2SC1	0.8 (≈ 1.84 µM)

test system: Klebsiella pneumoniae; assay: Antibacterial activity against Klebsiella pneumoniae after 17 hrs by serial two fold dilution method; format: functional; in short: as §1

SMILES	MIC [µg/mL]
CC(=O)OCC1=C(C(=O)O)N2C(=O)[C@@H](NC(=O)Cn3cccc3C=O)[C@H]2SC1	50 (≈ 123 µM)
CC1=C(C(=O)O)N2C(=O)[C@@H](NC(=O)Cn3ccc4ccccc43)[C@H]2SC1	> 100
Cn1nnnc1SCC1=C(C(=O)O)N2C(=O)[C@@H](NC(=O)Cn3cccc3)[C@H]2SC1	1.6 (≈ 3.67 µM)

test system: Proteus mirabilis; assay: Antibacterial activity against Proteus mirabilis after 17 hrs by serial two fold dilution method; format: functional; in short: as §1

SMILES	MIC [µg/mL]
CC(=O)OCC1=C(C(=O)O)N2C(=O)[C@@H](NC(=O)Cn3cccc3C=O)[C@H]2SC1	100 (≈ 245 µM)
CC1=C(C(=O)O)N2C(=O)[C@@H](NC(=O)Cn3ccc4ccccc43)[C@H]2SC1	> 100
Cn1nnnc1SCC1=C(C(=O)O)N2C(=O)[C@@H](NC(=O)Cn3cccc3)[C@H]2SC1	6.2 (≈ 14.2 µM)

test system: Proteus vulgaris; assay: Antibacterial activity against Proteus vulgaris after 17 hrs by serial two fold dilution method; format: functional; in short: as §1

SMILES	MIC [µg/mL]
CC(=O)OCC1=C(C(=O)O)N2C(=O)[C@@H](NC(=O)Cn3cccc3C=O)[C@H]2SC1	> 100
CC1=C(C(=O)O)N2C(=O)[C@@H](NC(=O)Cn3ccc4ccccc43)[C@H]2SC1	> 100
Cn1nnnc1SCC1=C(C(=O)O)N2C(=O)[C@@H](NC(=O)Cn3cccc3)[C@H]2SC1	> 100

test system: Providencia stuartii; assay: Antibacterial activity against Providencia stuartii after 17 hrs by serial two fold dilution method; format: functional; in short: as §1

SMILES	MIC [µg/mL]
CC(=O)OCC1=C(C(=O)O)N2C(=O)[C@@H](NC(=O)Cn3cccc3C=O)[C@H]2SC1	> 100
CC1=C(C(=O)O)N2C(=O)[C@@H](NC(=O)Cn3ccc4ccccc43)[C@H]2SC1	> 100
Cn1nnnc1SCC1=C(C(=O)O)N2C(=O)[C@@H](NC(=O)Cn3cccc3)[C@H]2SC1	6.2 (≈ 14.2 µM)

test system: Pseudomonas aeruginosa; assay: Antibacterial activity against Pseudomonas aeruginosa after 17 hrs by serial two fold dilution method; format: functional; in short: as §1

SMILES	MIC [µg/mL]
CC(=O)OCC1=C(C(=O)O)N2C(=O)[C@@H](NC(=O)Cn3cccc3C=O)[C@H]2SC1	> 100
CC1=C(C(=O)O)N2C(=O)[C@@H](NC(=O)Cn3ccc4ccccc43)[C@H]2SC1	> 100
Cn1nnnc1SCC1=C(C(=O)O)N2C(=O)[C@@H](NC(=O)Cn3cccc3)[C@H]2SC1	> 100

test system: Salmonella; assay: Antibacterial activity against Salmonella schottmuelleri after 17 hrs by serial two fold dilution method; format: functional; in short: as §1

SMILES	MIC [µg/mL]
CC(=O)OCC1=C(C(=O)O)N2C(=O)[C@@H](NC(=O)Cn3cccc3C=O)[C@H]2SC1	50 (≈ 123 µM)
CC1=C(C(=O)O)N2C(=O)[C@@H](NC(=O)Cn3ccc4ccccc43)[C@H]2SC1	> 100
Cn1nnnc1SCC1=C(C(=O)O)N2C(=O)[C@@H](NC(=O)Cn3cccc3)[C@H]2SC1	0.4 (≈ 0.919 µM)

test system: Staphylococcus aureus; assay: Antibacterial activity against benzylpenicillin-resistant Staphylococcus aureus infected in sc dosed CD1 mouse assessed as host survival administered 1 and 4 hrs after infection measured on day 4; format: functional
In short: (§2)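 Male albino CD-1 mice, 20 (± 1) g, infected intraperitoneally with a bacterial suspension giving uniformly lethal infection. Groups of ten mice were treated subcutaneously with antibiotic at 1 and 4 h post-infection. Survival over 4 days was recorded.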

SMILES	ED50 [mg/kg]
Cn1nnnc1SCC1=C(C(=O)O)N2C(=O)[C@@H](NC(=O)Cn3cccc3)[C@H]2SC1	72

test system: Streptococcus pyogenes; assay: Antibacterial activity against Streptococcus pyogenes infected in sc dosed CD1 mouse assessed as host survival administered 1 and 4 hrs after infection measured on day 4; format: functional; in short: as §2

SMILES	ED50 [mg/kg]
Cn1nnnc1SCC1=C(C(=O)O)N2C(=O)[C@@H](NC(=O)Cn3cccc3)[C@H]2SC1	2.3

test system: Escherichia coli; assay: Antibacterial activity against Escherichia coli infected in sc dosed CD1 mouse assessed as host survival administered 1 and 4 hrs after infection measured on day 4; format: functional; in short: as §2

SMILES	ED50 [mg/kg]
Cn1nnnc1SCC1=C(C(=O)O)N2C(=O)[C@@H](NC(=O)Cn3cccc3)[C@H]2SC1	2.5

test system: Klebsiella pneumoniae; assay: Antibacterial activity against Klebsiella pneumoniae infected in sc dosed CD1 mouse assessed as host survival administered 1 and 4 hrs after infection measured on day 4; format: functional; in short: as §2

SMILES	ED50 [mg/kg]
Cn1nnnc1SCC1=C(C(=O)O)N2C(=O)[C@@H](NC(=O)Cn3cccc3)[C@H]2SC1	67

test system: Proteus mirabilis; assay: Antibacterial activity against Proteus mirabilis infected in sc dosed CD1 mouse assessed as host survival administered 1 and 4 hrs after infection measured on day 4; format: functional; in short: as §2

SMILES	ED50 [mg/kg]
Cn1nnnc1SCC1=C(C(=O)O)N2C(=O)[C@@H](NC(=O)Cn3cccc3)[C@H]2SC1	100

test system: Salmonella; assay: Antibacterial activity against Salmonella schottmuelleri infected in sc dosed CD1 mouse assessed as host survival administered 1 and 4 hrs after infection measured on day 4; format: functional; in short: as §2

SMILES	ED50 [mg/kg]
Cn1nnnc1SCC1=C(C(=O)O)N2C(=O)[C@@H](NC(=O)Cn3cccc3)[C@H]2SC1	2.5

test system: Neisseria gonorrhoeae; assay: Antibacterial activity against Neisseria gonorrhoeae after 17 hrs by serial two fold dilution method; format: functional, organism-based

SMILES	Activity
Cn1nnnc1SCC1=C(C(=O)O)N2C(=O)[C@@H](NC(=O)Cn3cccc3)[C@H]2SC1	inactive

test system: Haemophilus influenzae; assay: Antibacterial activity against Haemophilus influenzae after 17 hrs by serial two fold dilution method; format: functional, organism-based

SMILES	Activity
Cn1nnnc1SCC1=C(C(=O)O)N2C(=O)[C@@H](NC(=O)Cn3cccc3)[C@H]2SC1	inactive

test system: Bacteroides fragilis; assay: Antibacterial activity against Bacteroides fragilis after 17 hrs by serial two fold dilution method; format: functional, organism-based

SMILES	Activity
Cn1nnnc1SCC1=C(C(=O)O)N2C(=O)[C@@H](NC(=O)Cn3cccc3)[C@H]2SC1	inactive

test system: Fusobacterium varium; assay: Antibacterial activity against Fusobacterium varium after 17 hrs by serial two fold dilution method; format: functional, organism-based

SMILES	Activity
Cn1nnnc1SCC1=C(C(=O)O)N2C(=O)[C@@H](NC(=O)Cn3cccc3)[C@H]2SC1	inactive
